# Test results as given in PMC7241432 (ACS infectious diseases, 2019).
# Read-outs that look alike come from different tables or passages of the source.
# What was measured:
# Mtb strain H37Rv = assay: microbe, parasite or virus in culture; assay type: cell-based, Mycobacterium tuberculosis; details: for MBC: Mycobacterium tuberculosis, H37RV
# Mtb [1] = assay type: cell-based, Mycobacterium tuberculosis
# [2] = Stability / PYR release in cell-free medium; assay type: physicochemical
# Outline: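 PYR measured colorimetrically: cell-free medium (R or nitrite-containing NR medium) mixed 1:1 with 0.01 M ferric nitrate in 0.1 N sulfuric acid and shaken 5–10 min at room temperature. Fe3+–PYR complex read by absorbance at 600 nm. Concentration taken from a linear sodium-PYR standard curve. Free PYR followed over 24 h (R medium) and 48 h (NR medium).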
# [3] = tested on: methicillin-sensitive S. aureus; assay: Antimicrobial spectrum MIC90, MSSA; assay type: cell-based; details: Staphylococcus aureus, 24 h
# BlaC = target: T1, BlaC (Mycobacterium tuberculosis, UniProt P9WKD3); assay type: biochemical; details: 100 μM compound, 1 μM BlaC, 10 min
# T1 sequence (P9WKD3 35-307): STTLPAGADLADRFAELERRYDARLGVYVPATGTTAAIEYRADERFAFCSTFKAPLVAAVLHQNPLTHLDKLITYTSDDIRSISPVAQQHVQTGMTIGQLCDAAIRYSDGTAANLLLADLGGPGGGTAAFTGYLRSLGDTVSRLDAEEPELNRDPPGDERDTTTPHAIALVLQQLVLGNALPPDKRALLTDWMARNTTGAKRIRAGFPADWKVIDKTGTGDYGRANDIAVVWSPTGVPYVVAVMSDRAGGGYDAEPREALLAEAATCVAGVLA
# Mtb [4] = details: 14-day exposure of hypoxic Mtb, plus clavulanate; cited from earlier work
# [5] = tested on: luxAB (luciferase) containing strain of Mtb H37Rv; assay type: cell-based, Mycobacterium tuberculosis; details: hypoxic conditions, control
smiles,measurement,setting,value
"[O-][n+]1ccccc1S [PYR, pyrithione]",potency relative to cephalosporin 1a,Mtb strain H37Rv,equipotent on a molar basis
same,MBC,Mtb strain H37Rv; read-out: MBC NR CARA,1.25 µM
same,MBC,Mtb strain H37Rv; read-out: MBC NR CARA + 25 μM Clav,1.25 µM
same,MBC,Mtb strain H37Rv; read-out: MBC R CARA,1.25 µM
same,MBC,Mtb strain H37Rv; read-out: MBC R CARA + 25 μM Clav,1.25 µM
same,reduction of CFU of R Mtb,Mtb [1],> 5 orders of magnitude
same,time to reduce CFU of R Mtb by >5 orders of magnitude,Mtb [1],≤ 24 h
same,stability of free PYR in the medium used for NR conditions,[2]; NR medium,largely disappeared over 48 h
same,stability of free PYR in the medium used for R conditions,[2]; R medium,at least 24 h
same,MIC90,[3],25 µM
CC(=O)OCC1=C(C(=O)O)N2C(=O)[C@@H](NC(=O)Cc3cccs3)[C@H]2SC1 [cephalothin],UV-visible absorption spectrum after incubation with BlaC,BlaC,did not change
C[C@@H](O)[C@H]1C(=O)N2C(C(=O)O)=C(S[C@@H]3CN[C@H](C(=O)N(C)C)C3)[C@H](C)[C@H]12 [meropenem],reduction in colony-forming units (CFUs),Mtb [4],ca. 1 order of magnitude
CO[C@H]1/C=C/O[C@@]2(C)Oc3c(C)c(O)c4c(O)c(c(/C=N/N5CCN(C)CC5)c(O)c4c3C2=O)NC(=O)/C(C)=C\C=C\[C@H](C)[C@H](O)[C@@H](C)[C@@H](O)[C@@H](C)[C@H](OC(C)=O)[C@@H]1C [rifampicin],activity in LORA,[5],lost activity
"O=C(O)CSc1cccc[n+]1[O-] [Compound 10, 2-(carboxymethylthio)pyridine-N-oxide]",PYR release in cell-free medium,"[2]; Fe3+-PYR complex, absorbance at 600 nm",not released
